tested on: HL-60; experiment: Cytotoxicity against human HL60 cells after 72 hrs by trypan blue assay; format: functional, cell-based; details: HL-60, 72 h
Procedure, shortened: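 HL-60 cells in log phase, grown in RPMI 1640 with 10% heat-inactivated FCS, 1% L-glutamine and 1% penicillin–streptomycin (37 °C, 5% CO₂), seeded at 0.1 × 10^6/mL in flasks and exposed to increasing compound concentrations for 72 h at 37 °C. Viable cells counted electronically after trypan blue staining; IC50 as 50% growth inhibition; means SD of at least three experiments.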

Structure (SMILES) | IC50
ON/C(=N\CCc1ccccc1)N/N=C/c1c2ccccc2cc2ccccc12 | 19.6 µM
ON/C(=N\C1CCCCC1)N/N=C/c1c2ccccc2cc2ccccc12 | 21.1 µM
O=C(N/C(=N/O)N/N=C/c1c2ccccc2cc2ccccc12)c1ccc([N+](=O)[O-])cc1 | 10 µM
O=C(N/C(=N/O)N/N=C/c1c2ccccc2cc2ccccc12)c1cc([N+](=O)[O-])cc([N+](=O)[O-])c1 | 8 µM
CCCC/N=C(\NO)N/N=C/c1c2ccccc2cc2ccccc12 | 21.1 µM
CC(C)/N=C(/NO)N/N=C/c1c2ccccc2cc2ccccc12 | 29.8 µM
ON/C(=N\Cc1ccccc1)N/N=C/c1c2ccccc2cc2ccccc12 | 19.3 µM
CC(=O)N/C(=N/O)N/N=C/c1c2ccccc2cc2ccccc12 | 20 µM
CCC/N=C(/NO)N/N=C/c1c2ccccc2cc2ccccc12 | 24.9 µM
C/N=C(/NO)N/N=C/c1c2ccccc2cc2ccccc12 | 32.9 µM
CC/N=C(/NO)N/N=C/c1c2ccccc2cc2ccccc12 | 22.6 µM
